Test results taken from ChEMBL document CHEMBL1132160, “Structure-antiviral activity relationship in the series of pyrimidine and purine N-[2-(2-phosphonomethoxy)ethyl] nucleotide analogues. 1. Derivatives substituted at the carbon atoms of the base” (J Med Chem, 1999).
Converted amounts (≈) assume the structure as drawn.

Tests used:
[1] = system: Human immunodeficiency virus 2; experiment: Inhibition of human immunodeficiency virus type 2 (HIV-2) induced cytopathogenicity in CEM cells; assay type: functional, organism-based; conditions: Human immunodeficiency virus 2, CCRF-CEM
Cytomegalovirus [2] = experiment: Inhibitory activity against cytomegalovirus (CMV) AD 169 strain; assay type: functional, organism-based; conditions: Human betaherpesvirus 5
Procedure, shortened: (§1)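 HEL cell cultures, grown to confluence, received 100 CCID50 of virus. After 1 h adsorption, the inoculum was removed and the cultures were incubated with serial concentrations of compound (400, 200, 100, ... μg/mL).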

Human alphaherpesvirus 1 [3] = experiment: Inhibitory activity against herpes simplex virus type 1 (HSV-1) KOS strain; assay type: functional, organism-based
Procedure, shortened: (§2)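 Confluent E6SM cell cultures were inoculated with 100 CCID50 of virus and allowed 1 h for adsorption. Residual virus was then removed, and the cells were incubated with test compound at 400, 200, 100, ... μg/mL. Viral cytopathicity was scored once it reached completion in untreated infected controls.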

Human alphaherpesvirus 2 [4] = experiment: Inhibitory activity against herpes simplex virus type 2 (HSV-2) G strain; assay type: functional, organism-based; procedure, shortened: as §2
Human alphaherpesvirus 2 [5] = experiment: Inhibitory activity against herpes simplex virus type 2 (HSV-2) Lyons strain; assay type: functional, organism-based; procedure, shortened: as §2
Human alphaherpesvirus 1 [6] = experiment: Inhibition of herpes simplex virus type 1 (HSV-1) F strain; assay type: functional, organism-based; procedure, shortened: as §2
[7] = system: Human immunodeficiency virus 2; experiment: Inhibitory activity against human immunodeficiency virus type 2 (HIV-2) induced cytopathogenicity in MT-4 cells; assay type: functional, organism-based; conditions: Human immunodeficiency virus 2, MT4
HEL = experiment: Compound was evaluated for inhibitory activity against varicella zoster virus thymidine kinase (VZV TK-) 07/1 strain; NA=not active; assay type: functional, cell-based, Homo sapiens
[8] = system: Human immunodeficiency virus 1; experiment: Inhibitory activity of compound against human immunodeficiency virus type 1 (HIV-1) induced cytopathogenicity in MT-4 cells; assay type: functional, organism-based; conditions: Human immunodeficiency virus 1, MT4
Procedure, shortened: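 Human MT-4 cells (~4 × 10⁵ cells/mL) were infected with 100 CCID50 of HIV-1 (IIIB)/mL and seeded into wells containing compound dilutions. After 5 days at 37 °C, viable cells were counted by trypan blue exclusion in a blood cell counting chamber.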

[9] = system: Human immunodeficiency virus 1; experiment: Inhibition of human immunodeficiency virus type 1 (HIV-1) induced cytopathogenicity in CEM cells; assay type: functional, organism-based; conditions: Human immunodeficiency virus 1, CCRF-CEM
Procedure, shortened: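 CEM cells (~3 × 10⁵ cells/mL) were infected with 100 CCID50 of HIV-1 (IIIB)/mL and plated with dilutions of compound. After 4 days at 37 °C, giant cell formation was assessed microscopically.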

[10] = Inhibitory activity against herpes simplex virus type 2 (HSV-2) 196 strain; assay type: functional; procedure, shortened: as §2
Cytomegalovirus [11] = experiment: Inhibitory activity against cytomegalovirus (CMV) Davis strain; assay type: functional, organism-based; conditions: Human betaherpesvirus 5; procedure, shortened: as §1
Human alphaherpesvirus 1 [12] = experiment: Inhibitory activity against herpes simplex virus type 1 (HSV-1) McIntyre strain; assay type: functional, organism-based; procedure, shortened: as §2
[13] = Inhibitory activity against murine sarcoma virus induced transformation of murine C3H/3T3 embryo fibroblasts; assay type: functional, Mus musculus
Procedure, shortened: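 Murine C3H/3T3 embryo fibroblasts were seeded at 5 × 10⁵ cells/mL. After 24 h they were infected with 80 focus-forming units of MSV for 90–120 min at 37 °C. The medium was then replaced with fresh medium containing various compound concentrations, and transformation was examined microscopically after 6 days.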

Vaccinia virus [14] = experiment: Inhibitory activity against vaccinia virus (VV); assay type: functional, organism-based; conditions: Orthopoxvirus vaccinia
Procedure, shortened: (§3)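 Confluent E6SM cell cultures were inoculated with 100 CCID50 of virus and left for 1 h adsorption, then residual virus was removed. Cultures were incubated with test compound at serial concentrations (400, 200, 100, ... μg/mL). Virus-induced cytopathicity was scored once it reached completion in untreated infected control cultures.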

Vaccinia virus [15] = experiment: Inhibitory activity against vaccinia virus (VV).; assay type: functional, organism-based, Orthopoxvirus vaccinia; procedure, shortened: as §3
E6SM = experiment: Inhibitory activity against herpes simplex virus type 2 (HSV-2) Lyons strain.; assay type: functional, cell-based, Homo sapiens; procedure, shortened: as §2
Human alphaherpesvirus 1 [16] = experiment: Inhibitory activity against herpes simplex virus type 1 (HSV-1) KOS strain.; assay type: functional, organism-based; procedure, shortened: as §2
Human alphaherpesvirus 1 [17] = experiment: Inhibitory activity against herpes simplex virus type 1 thymidine kinase (HSV-1 TK-) VMW 1837 strain.
Human alphaherpesvirus 1 [18] = experiment: Inhibitory activity against herpes simplex virus type 1 (HSV-1) F strain; assay type: functional, organism-based; procedure, shortened: as §2
Human alphaherpesvirus 2 [19] = experiment: Inhibitory activity against herpes simplex virus type 2 (HSV-2) 196 strain.; assay type: functional, organism-based; procedure, shortened: as §2
Human alphaherpesvirus 1 [20] = experiment: Iactivity against herpes simplex virus type 1 (HSV-1) McIntyre strain.; assay type: functional, organism-based; procedure, shortened: as §2
Human alphaherpesvirus 2 [21] = experiment: Inhibitory activity against herpes simplex virus type 2 (HSV-2) G strain.; assay type: functional, organism-based; procedure, shortened: as §2

In the case of Nc1ncnc2c1ccn2CCOCP(=O)(O)O, the EC50 [1] is reported as 2.5 µg/mL (≈ 9.18 µM), the EC50 (Cytomegalovirus [2]) is reported as over 50 µg/mL and the EC50 (Human alphaherpesvirus 1 [3]) is reported as 200 µg/mL (≈ 735 µM). For the same molecule, the EC50 (Human alphaherpesvirus 2 [4]) was 70 µg/mL (≈ 257 µM), the EC50 (Human alphaherpesvirus 2 [5]) was 100 µg/mL (≈ 367 µM) and the EC50 (Human alphaherpesvirus 1 [6]) was 150 µg/mL (≈ 551 µM). The EC50 [7] was 8.27 µg/mL (≈ 30.4 µM), the EC50 (HEL) was “Not Active” and the EC50 [8] was 7.56 µg/mL (≈ 27.8 µM). It also gave an EC50 [9] of 4 µg/mL (≈ 14.7 µM), an EC50 [10] of 200 µg/mL (≈ 735 µM) and an EC50 (Cytomegalovirus [11]) of over 50 µg/mL. The EC50 (Human alphaherpesvirus 1 [12]) was 100 µg/mL (≈ 367 µM), the EC50 [13] was 4.1 µg/mL (≈ 15.1 µM) and the EC50 (Vaccinia virus [14]) was 150 µg/mL (≈ 551 µM).
Nc1nccc(OCCOCP(=O)(O)O)n1 showed an EC50 (Cytomegalovirus [2]) of over 100 µg/mL, an EC50 (Human alphaherpesvirus 1 [3]) of over 200 µg/mL and an EC50 (Human alphaherpesvirus 2 [4]) of over 200 µg/mL. The EC50 (Human alphaherpesvirus 2 [5]) was 300 µg/mL (≈ 1200 µM), the EC50 (Vaccinia virus [15]) was “Not Active” and the EC50 (Human alphaherpesvirus 1 [6]) was over 200 µg/mL. It also gave an EC50 [7] of over 100 µg/mL, an EC50 [8] of over 100 µg/mL and an EC50 [10] of over 200 µg/mL. For the same molecule, the EC50 (Cytomegalovirus [11]) was over 100 µg/mL, the EC50 (Human alphaherpesvirus 1 [12]) was 300 µg/mL (≈ 1200 µM) and the EC50 [13] was 2.33 µg/mL (≈ 9.35 µM).
In the case of CC(C)OP(=O)(COCCn1cnc2c(N)nc(N)nc21)OC(C)C, the EC50 (Cytomegalovirus [2]) is reported as 2 µg/mL (≈ 5.37 µM), the EC50 (Human alphaherpesvirus 1 [3]) is reported as 240 µg/mL (≈ 645 µM) and the EC50 (Human alphaherpesvirus 2 [4]) is reported as over 400 µg/mL. It also gave an EC50 (Human alphaherpesvirus 2 [5]) of 240 µg/mL (≈ 645 µM), an EC50 (Human alphaherpesvirus 1 [6]) of 240 µg/mL (≈ 645 µM) and an EC50 [8] of over 100 µg/mL. The EC50 [9] was over 100 µg/mL, the EC50 [10] was 240 µg/mL (≈ 645 µM) and the EC50 (Cytomegalovirus [11]) was 2 µg/mL (≈ 5.37 µM). It also gave an EC50 (Human alphaherpesvirus 1 [12]) of 89 µg/mL (≈ 239 µM).
In the case of CC(C)OP(=O)(COCCn1cnc2c(N)nc(Cl)nc21)OC(C)C, the EC50 (Cytomegalovirus [2]) is reported as 0.65 µg/mL (≈ 1.66 µM), the EC50 (Vaccinia virus [15]) is reported as “Not Active” and the EC50 (E6SM) is reported as “Not Active”. The EC50 (Human alphaherpesvirus 1 [16]) was “Not Active”, the EC50 (Human alphaherpesvirus 1 [17]) was “Not Active” and the EC50 (HEL) was “Not Active”. The EC50 [8] was over 20 µg/mL, the EC50 (Cytomegalovirus [11]) was 0.7 µg/mL (≈ 1.79 µM) and the EC50 (Human alphaherpesvirus 1 [18]) was “Not Active”. The EC50 (Human alphaherpesvirus 2 [19]) was “Not Active”, the EC50 (Human alphaherpesvirus 1 [20]) was “Not Active” and the EC50 [13] was over 100 µg/mL. The EC50 (Human alphaherpesvirus 2 [21]) was “Not Active”.
Nc1ncc2ncn(CCOCP(=O)(O)O)c2n1 showed an EC50 (Cytomegalovirus [2]) of over 100 µg/mL, an EC50 (Human alphaherpesvirus 1 [3]) of 70 µg/mL (≈ 256 µM) and an EC50 (Human alphaherpesvirus 2 [4]) of 400 µg/mL (≈ 1460 µM). The EC50 (Human alphaherpesvirus 2 [5]) was 70 µg/mL (≈ 256 µM), the EC50 (Vaccinia virus [15]) was “Not Active” and the EC50 (Human alphaherpesvirus 1 [6]) was 20 µg/mL (≈ 73.2 µM). For the same molecule, the EC50 [7] was 50 µg/mL (≈ 183 µM), the EC50 [8] was 40.9 µg/mL (≈ 150 µM) and the EC50 [10] was 150 µg/mL (≈ 549 µM). It also gave an EC50 (Cytomegalovirus [11]) of over 100 µg/mL, an EC50 (Human alphaherpesvirus 1 [12]) of 20 µg/mL (≈ 73.2 µM) and an EC50 [13] of 0.1 µg/mL (≈ 0.366 µM).
In the case of Nc1nc(Cl)nc2c1ncn2CCOCP(=O)(O)O, the EC50 (Cytomegalovirus [2]) is reported as 88 µg/mL (≈ 286 µM), the EC50 (E6SM) is reported as “Not Active” and the EC50 (Human alphaherpesvirus 1 [16]) is reported as “Not Active”. For the same molecule, the EC50 (Human alphaherpesvirus 1 [17]) was “Not Active”, the EC50 [7] was over 100 µg/mL and the EC50 [8] was over 100 µg/mL. For the same molecule, the EC50 (Cytomegalovirus [11]) was 85 µg/mL (≈ 276 µM), the EC50 (Human alphaherpesvirus 1 [18]) was “Not Active” and the EC50 (Human alphaherpesvirus 2 [19]) was “Not Active”. For the same molecule, the EC50 (Human alphaherpesvirus 1 [20]) was “Not Active”, the EC50 [13] was 18.2 µg/mL (≈ 59.2 µM) and the EC50 (Vaccinia virus [14]) was over 40 µg/mL. For the same molecule, the EC50 (Human alphaherpesvirus 2 [21]) was “Not Active”.
With CC(C)OP(=O)(COCCn1cnc2c(Cl)nc(N)nc21)OC(C)C the EC50 (Cytomegalovirus [2]) was 40 µg/mL (≈ 102 µM), the EC50 (Vaccinia virus [15]) was “Not Active” and the EC50 (E6SM) was “Not Active”. The EC50 (Human alphaherpesvirus 1 [16]) was “Not Active”, the EC50 (Human alphaherpesvirus 1 [17]) was “Not Active” and the EC50 [7] was over 100 µg/mL. The EC50 [8] was over 100 µg/mL, the EC50 (Cytomegalovirus [11]) was 10 µg/mL (≈ 25.5 µM) and the EC50 (Human alphaherpesvirus 1 [18]) was “Not Active”. The EC50 (Human alphaherpesvirus 2 [19]) was “Not Active”, the EC50 (Human alphaherpesvirus 1 [20]) was “Not Active” and the EC50 [13] was over 100 µg/mL. For the same molecule, the EC50 (Human alphaherpesvirus 2 [21]) was “Not Active”.
With Nc1cnn(CCOCP(=O)(O)O)c(=O)n1 the EC50 (Cytomegalovirus [2]) was over 100 µg/mL, the EC50 (E6SM) was “Not Active” and the EC50 (Human alphaherpesvirus 1 [16]) was “Not Active”. For the same molecule, the EC50 (Human alphaherpesvirus 1 [17]) was “Not Active”, the EC50 [7] was over 100 µg/mL and the EC50 [8] was over 100 µg/mL. For the same molecule, the EC50 (Cytomegalovirus [11]) was over 100 µg/mL, the EC50 (Human alphaherpesvirus 1 [18]) was “Not Active” and the EC50 (Human alphaherpesvirus 2 [19]) was “Not Active”. The EC50 (Human alphaherpesvirus 1 [20]) was “Not Active”, the EC50 [13] was over 100 µg/mL and the EC50 (Human alphaherpesvirus 2 [21]) was “Not Active”.
Molecule CC(C)CCCCCOP(=O)(O)COCCn1cnc2c(O)nc(N)nc21 has an EC50 (Cytomegalovirus [2]) of over 50 µg/mL, an EC50 (Human alphaherpesvirus 1 [3]) of 240 µg/mL (≈ 598 µM) and an EC50 (Human alphaherpesvirus 2 [4]) of 240 µg/mL (≈ 598 µM). For the same molecule, the EC50 (Human alphaherpesvirus 2 [5]) was 240 µg/mL (≈ 598 µM), the EC50 (Human alphaherpesvirus 1 [6]) was 240 µg/mL (≈ 598 µM) and the EC50 [7] was over 100 µg/mL. The EC50 [8] was over 100 µg/mL, the EC50 [10] was 240 µg/mL (≈ 598 µM) and the EC50 (Cytomegalovirus [11]) was over 50 µg/mL. It also gave an EC50 (Human alphaherpesvirus 1 [12]) of 240 µg/mL (≈ 598 µM).
